Data from ChEMBL document CHEMBL3272092, “Synthesis and antihypertensive activity of 5-thio-2-pyridinecarboxylic acid derivatives” (J Med Chem, 1978).
Activity calls are given as the source filed them. The calls are words filed in the database; no cut-off is given here.

Assays:
Rattus norvegicus [1] = test: Antihypertensive activity in spontaneous hypertensive rat model assessed as decrease in blood pressure at 100 mg/kg, po administered for 2 to 4 days measured on day 2 to day 4; format: functional
Procedure, shortened: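 SHR, 4–6 per drug, were dosed daily by gavage for 2 or 4 consecutive days in 3% cornstarch, 5% PEG-400 and 1 drop Tween 80 per mL. After 1 h acclimation, systolic pressure was read by tail-cuff (inflated to 250 mmHg, then lowered; pulse reemergence), at least three readings, at 1, 2, 3 and 24 h post-dose. The peak fall is scored: +, <20 mm up to >80 mm.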

Canis familiaris [2] = test: Antihypertensive activity in unanesthetized renal hypertensive Mongrel dog model assessed as change in mean blood pressure at 60 mg/kg, po qd measured on day 1; format: functional, Canis lupus familiaris
Procedure, shortened: (§1)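 Conscious renal hypertensive dogs. Blood pressure recorded through a hypodermic needle and tubing to a pressure transducer; heart rate counted by hand. Solid drug given orally once daily in gelatin capsule. Pressures read at 1.5, 3, 6 and 24 h after each dose; maximum changes in pressure and heart rate over each daily session reported.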

Canis familiaris [3] = test: Antihypertensive activity in unanesthetized renal hypertensive Mongrel dog model assessed as change in mean blood pressure at 60 mg/kg, po qd measured on day 2; format: functional, Canis lupus familiaris; procedure, shortened: as §1
Canis familiaris [4] = test: Antihypertensive activity in unanesthetized renal hypertensive Mongrel dog model assessed as change in mean blood pressure at 60 mg/kg, po qd measured on day 3; format: functional, Canis lupus familiaris; procedure, shortened: as §1
Canis familiaris [5] = test: Toxicity in unanesthetized renal hypertensive Mongrel dog model assessed as change in heart rate at 60 mg/kg, po qd measured on day 1; format: organism-based, Canis lupus familiaris; design: dose 60 mg/kg, route oral; conditions: in vivo; procedure, shortened: as §1
Canis familiaris [6] = test: Toxicity in unanesthetized renal hypertensive Mongrel dog model assessed as change in heart rate at 60 mg/kg, po qd measured on day 2; format: organism-based, Canis lupus familiaris; design: dose 60 mg/kg, route oral; conditions: in vivo; procedure, shortened: as §1
Canis familiaris [7] = test: Toxicity in unanesthetized renal hypertensive Mongrel dog model assessed as change in heart rate at 60 mg/kg, po qd measured on day 3; format: organism-based, Canis lupus familiaris; design: dose 60 mg/kg, route oral; conditions: in vivo; procedure, shortened: as §1
Squirrel monkey [8] = test: Antihypertensive activity in normotensive squirrel monkey model assessed as decrease in systolic blood pressure at 30 mg/kg, po qd measured on day 1 by sphygmomanometry; format: functional, Saimiri sciureus, Artery
Procedure, shortened: (§2)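 Squirrel monkeys of either sex restrained in primate chairs, tails warmed by infrared lamp. Systolic pressure taken indirectly by tail-base occlusion cuff with pulse transducer; heart rate counted by hand from the pressure trace. Daily gavage of a suspension in 3% cornstarch, 5% PEG-400 and 1 drop Tween 80 per 10 mL. Read at 1.5, 3, 5 and 24 h; peak change per dose; paired t test.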

Squirrel monkey [9] = test: Antihypertensive activity in normotensive squirrel monkey model assessed as decrease in systolic blood pressure at 100 mg/kg, po qd measured on day 2 by sphygmomanometry; format: functional, Saimiri sciureus, Artery
Procedure, shortened: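 Restrained squirrel monkeys of either sex with tails warmed by infrared lamp. Systolic pressure was measured indirectly with a tail-base occlusion cuff and pulse transducer. Doses were given daily by gavage as a suspension in 3% cornstarch, 5% PEG-400 and 1 drop Tween 80 per 10 mL. Readings were taken 1.5, 3, 5 and 24 h post-dose. Values are the peak change after each dose, analysed by paired t test.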

Squirrel monkey [10] = test: Toxicity in normotensive squirrel monkey model assessed as change in heart rate at 30 mg/kg, po qd measured on day 1; format: organism-based, Saimiri sciureus; design: dose 30 mg/kg, route oral; conditions: in vivo; procedure, shortened: as §2
Squirrel monkey [11] = test: Toxicity in normotensive squirrel monkey model assessed as change in heart rate at 100 mg/kg, po qd measured on day 2; format: organism-based, Saimiri sciureus; design: dose 100 mg/kg, route oral; conditions: in vivo
Procedure, shortened: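 Heart rate in restrained, tail-warmed squirrel monkeys was counted manually from the tail-cuff pressure record. Daily gavage used a suspension in 3% cornstarch, 5% PEG-400 and 1 drop Tween 80 per 10 mL. Monitoring was at 1.5, 3, 5 and 24 h after each dose, and the peak change per administration is reported. Paired t test.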

Canis familiaris [12] = test: Toxicity in unanesthetized renal hypertensive Mongrel dog model assessed as emesis at 60 mg/kg, po qd measured on day 1 to 4; format: organism-based, Canis lupus familiaris; design: dose 60 mg/kg, route oral; conditions: in vivo
Squirrel monkey [13] = test: Toxicity in normotensive squirrel monkey model assessed as emesis at 30 mg/kg, po qd measured on day 1; format: organism-based, Saimiri sciureus; design: dose 30 mg/kg, route oral; conditions: in vivo
Squirrel monkey [14] = test: Toxicity in normotensive squirrel monkey model assessed as emesis at 100 mg/kg, po qd measured on day 2; format: organism-based, Saimiri sciureus; design: dose 100 mg/kg, route oral; conditions: in vivo
Rattus norvegicus [15] = test: Antihypertensive activity in spontaneous hypertensive rat model assessed as decrease in blood pressure at 30 mg/kg, po administered for 2 to 4 days measured on day 2 to day 4; format: functional
Rattus norvegicus [16] = test: Toxicity in spontaneous hypertensive rat model at 100 mg/kg, po administered for 2 to 4 days; format: organism-based; design: dose 100 mg/kg, route oral; conditions: in vivo

Compound	Activity (Rattus norvegicus [1])	further results
CCCCc1ccc(C(=O)O)nc1 [FUSARIC ACID]	>60 mmHg	Activity (Canis familiaris [2]): -50 mmHg; Activity (Canis familiaris [3]): -45 mmHg; Activity (Canis familiaris [4]): -30 mmHg; Activity (Canis familiaris [5]): 32 bpm; Activity (Canis familiaris [6]): 35 bpm; Activity (Canis familiaris [7]): 33 bpm; Activity (Squirrel monkey [8]): -28 mmHg; Activity (Squirrel monkey [9]): -53 mmHg; Activity (Squirrel monkey [10]): -20 bpm; Activity (Squirrel monkey [11]): 10 bpm; Activity (Canis familiaris [12]): Toxic; Activity (Squirrel monkey [13]): Non-toxic; Activity (Squirrel monkey [14]): Non-toxic
O=C([O-])c1ccc(SCc2c(Cl)cccc2Cl)cn1.[Na+]	<20 mmHg	–
O=C([O-])c1ccc(SCc2ccc(Cl)c(Cl)c2)cn1.[Na+]	<20 mmHg	–
CCCC(Sc1ccc(C(=O)O)nc1)c1cccc(C(F)(F)F)c1 (configuration not stated)	>20 mmHg	–
COc1cccc(C[S+]([O-])c2ccc(C(=O)O)nc2)c1 (configuration not stated)	<20 mmHg	–
O=C(O)c1ccc(SCc2ccccc2)cn1	>40 mmHg	–
O=C([O-])c1ccc(SCc2cccc(Br)c2)cn1.[Na+]	>60 mmHg	–
O=C(O)c1ccc([S+]([O-])Cc2ccc(Cl)cc2)cn1 (configuration not stated)	>20 mmHg	–
O=C([O-])c1ccc(Sc2ccc(Cl)cc2)cn1.[Na+]	–	Activity (Rattus norvegicus [15]): <20 mmHg; Activity (Rattus norvegicus [16]): Toxic
O=C([O-])c1ccc([S+]([O-])Cc2ccc(Cl)cc2Cl)cn1.[Na+] (configuration not stated)	>20 mmHg	–
O=C([O-])c1ccc(SCc2ccc(Br)cc2)cn1.[Na+]	>40 mmHg	–
O=C([O-])c1ccc(S(=O)(=O)Cc2cccc(C(F)(F)F)c2)cn1.[Na+]	<20 mmHg	–
CC(c1cccc(C(F)(F)F)c1)[S+]([O-])c1ccc(C(=O)O)nc1 (configuration not stated)	>20 mmHg	–
O=C(O)c1ccc(SCc2cccc(Cl)c2)cn1	>40 mmHg	–
O=C(O)c1ccc(SCc2cccc(F)c2)cn1	>20 mmHg	–
O=C(O)c1ccc(SCc2ccc(Cl)cc2)cn1	>40 mmHg	–
CCCCS(=O)(=O)c1ccc(C(=O)O)nc1	inactive	–
O=C(O)c1ccc(SCCCCl)cn1	>20 mmHg	–
